This note sets out measurements from ChEMBL document CHEMBL4130464, “Cytotoxic Prenylated Stilbenes Isolated from Macaranga tanarius” (J Nat Prod, 2017).

Structures are written as SMILES. Non-standard residues stand in square brackets, D forms with d. Residues, ends and D or L forms follow the SMILES beside them. *: point of attachment. Dolaproine = CO[C@@H]([C@@H]1CCCN1)[C@@H](C)C(=O)O; Dil = CC[C@H](C)[C@H](NC)[C@@H](CC(=O)O)OC; X1 = C[C@@H](N*)[C@@H](O)c1ccccc1; NMeV = CN[C@H](C(=O)O)C(C)C

The test system of assay [1] is A549. The experiment in a line: Antiproliferative activity against human A549 cells after 72 hrs by MTS assay. It is filed as functional, cell-based. Particulars: A549, 72 h. In short, it runs like this: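 A549 human lung cancer cells (ATCC) grown in RPMI 1640 with 10% FCS and 1% glutamine at 37 °C, 5% CO2. Cells seeded at 2.5 × 10^3 per well and cultured 24 h, then treated at 1 and 10 μM final for 72 h. […] added for 2 h, absorbance read at 490 nm. Cytotoxicity index (OD490treated/OD490control × 100) taken from three experiments.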
(In general: Tetrazolium dyes change colour on reduction, which living cells bring about.)

In assay [2] the test system is U-87 MG. The experiment in a line: Antiproliferative activity against human U87 cells after 72 hrs by MTS assay. It is filed as functional, cell-based, U-87MG ATCC. The method, boiled down:
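U87 human glioblastoma cells (ATCC) kept in DMEM with 10% FCS and 1% glutamine at 37 °C, 5% CO2. Seeded at 2.5 × 10^3 cells/well, exposed after 24 h to compounds at 1 and 10 μM final for 72 h. […] added 2 h before reading absorbance at 490 nm. Percent cytotoxicity index (treated/control OD490 × 100) from three experiments.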

For the compound `CC(C)=CCc1c(O)cc(/C=C/c2cc(O)c3c(c2)C[C@@H]2C(C)(C)[C@H](O)[C@H](O)C[C@@]2(C)O3)cc1O` [VEDELIANIN], the EC50 – broadly, the concentration that produces a half-maximal response – in assay [1] worked out at 190 nM; in assay [2] it was 30 nM.
For `CC(C)=CCC/C(C)=C/Cc1cc(/C=C/c2cc(O)cc(Oc3ccc4c(c3)O[C@H](c3ccc(C/C=C(\C)CCC=C(C)C)c(O)c3O)[C@@H]4O)c2)cc(O)c1O`, in that order: greater than 10000 nM and greater than 10000 nM.
Consider `COc1cc(/C=C/c2cc(O)c(CC=C(C)C)c(O)c2)cc2c1O[C@]1(C)CC[C@@H](O)C(C)(C)[C@H]1C2` [SCHWEINFURTHIN F], for which the EC50 is 1500 nM in assay [1] and 240 nM in assay [2].
For `CC(C)=CCC[C@]1(C)Oc2c(O)cc(/C=C/c3cc(O)c4c(c3)OC(C)(C)C(O)C4)cc2C[C@@H]1O` (stereo partly drawn), in that order: 240 nM and 450 nM.
Turning to `COc1cc(/C=C/c2cc(O)c(CC=C(C)C)c(O)c2)cc2c1O[C@]1(C)C[C@@H](O)[C@@H](O)C(C)(C)[C@H]1C2` [SCHWEINFURTHIN E], the EC50 came out at 260 nM in assay [1] and 200 nM in assay [2].
For `CC(C)=CCc1c(O)cc(/C=C/c2cc(O)c3c(c2)C[C@@H]2C(C)(C)[C@H](O)CC[C@@]2(C)O3)cc1O` [SCHWEINFURTHIN G], in that order: 800 nM and 45 nM.
With `CC(C)=CCC/C(C)=C/Cc1cc(/C=C/c2cc(O)c3c(c2)OC(C)(C)[C@@H](O)C3)cc(O)c1O`, the figures for the 50% effective concentration (EC50) in assay [1] and in assay [2] were 730 nM and 250 nM, respectively.
For `CC(C)=CCc1c(O)cc(/C=C/c2cc(O)c3c(c2)C[C@@H]2C(C)(C)[C@H](O)C[C@H](O)[C@@]2(C)O3)cc1O`, in that order: greater than 10000 nM and 50 nM.
For `CC(C)=CCC/C(C)=C/Cc1cc(/C=C/c2cc(O)c(CC=C(C)C)c(O)c2)cc(O)c1O` [MAPPAIN], in that order: 7000 nM and 5400 nM.
As for `CC(C)=CCC/C(C)=C/CC/C(C)=C/Cc1c(O)cc(/C=C/c2ccc(O)c(O)c2)cc1O`, the EC50 in assay [1] was greater than 10000 nM; in assay [2], 25 nM.
For `C/C(=C\Cc1cc(/C=C/c2cc(O)c3c(c2)OC(C)(C)[C@@H](O)C3)cc(O)c1O)CCC(O)C(C)(C)O` (stereo partly drawn), in that order: greater than 10000 nM and 500 nM.
Regarding `COc1cc(/C=C/c2cc(O)c(CC=C(C)C)c(O)c2)cc(C/C=C(\C)CCC=C(C)C)c1O`, the concentration giving a half-maximal response (EC50) was greater than 10000 nM in assay [1] and 7000 nM in assay [2].
For `CC(C)=CCc1c(O)cc(/C=C/c2cc(O)c(O)c(C/C=C(\C)CCC(O)C(C)(C)O)c2)cc1O` (stereo not drawn), in that order: greater than 10000 nM and 100 nM.
For `CC[C@H](C)[C@@H]([C@@H](CC(=O)N1CCC[C@H]1[C@H](OC)[C@@H](C)C(=O)N[C@H](C)[C@@H](O)c1ccccc1)OC)N(C)C(=O)[C@@H](NC(=O)[C@@H](NC)C(C)C)C(C)C` (H-[NMeV]V[Dil][Dolaproine]-X1), in that order: 0.5 nM and 0.2 nM.
